Active and inactive are the calls of the source. No cut-off for these calls is given here. A value given as a limit tells only on which side of the number the result lay.

Broadly, the IC50 is the concentration that inhibits the measured activity by half. The low end stands for inhibition by little substance, the high end for a need for much substance.

Data set [1] deals with MDA-MB-231. Kind of data set: Antiproliferative activity against human MDA-MB-231 cells after 48 hrs by MTT assay. The data set is classed as functional, cell-based. The following applies: MDA-MB-231, 48 h. Background: Tetrazolium dyes change colour on reduction, which living cells bring about.
A short description of data set [2]: Antiproliferative activity against human MDA-MB-231/Gem cells after 48 hrs by MTT assay. The data set is classed as functional, cell-based.
Data set [3] is described as follows: Resistance ratio of IC50 for human MDA-MB-231/Gem cells to IC50 for human MDA-MB-231 cells. The data set is classed as functional. In a few lines:
(§1)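 Resistance ratio = IC50 in the resistant line / IC50 in the drug-sensitive parent line. Each IC50 came from MTT assays, mean of triplicate determinations.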

For data set [4], the system named is WI-38. The data set can be described thus: Cytotoxicity against human WI38 cells after 72 hrs by MTS assay. The data set is classed as cell-based. The following applies: WI-38, 72 h. In a few lines:
(§2)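 Non-tumour human cells were HUVEC (umbilical vein endothelial), T29 (immortalized, nontumorigenic ovarian epithelial), WI-38 (lung fibroblasts) and MCF-10A (nontumorigenic breast epithelial). Viability was read by tetrazolium assay. IC50 is the mean of triplicate determinations.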

In data set [5] the test system is MCF-10A. The data set can be described thus: Cytotoxicity against human MCF10A cells after 72 hrs by MTS assay. The data set is classed as cell-based. In a few lines: as §2
Data set [6] deals with HeLa. The data set can be described thus: Antiproliferative activity against human HeLa cells after 48 hrs by MTT assay. In kind it is functional, cell-based. The essentials: (§3)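 Human tumour lines were HeLa (cervical), SKOV3, OVCA429, OVCA433 and A2780 (ovarian), A549 (non-small cell lung), MDA-MB-231 and MCF-7 (breast), and KB (oral epidermoid). Antiproliferation was read by MTT assay. IC50 is the mean of triplicate determinations.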

Data set [7] deals with SK-OV-3. The data set can be described thus: Antiproliferative activity against human SKOV3 cells after 48 hrs by MTT assay. The data set is classed as functional, cell-based. The following applies: SK-OV-3, 48 h. In a few lines: as §3
For data set [8], the system named is A549. Kind of data set: Antiproliferative activity against human A549 cells after 48 hrs by MTT assay. The data set is classed as functional, cell-based. The following applies: A549, 48 h. In a few lines:
as §3

Data set [9] in a line: Antiproliferative activity against human OVCA429 cells after 48 hrs by MTT assay. The following applies: OVCA429, 48 h. In kind it is functional, cell-based. In a few lines:
as §3

Data set [10] can be described thus: Antiproliferative activity against human OVCA433 cells after 48 hrs by MTT assay. In kind it is functional, cell-based. The following applies: OVCA433, 48 h. The essentials: as §3
Data set [11] deals with A2780. Kind of data set: Antiproliferative activity against human A2780 cells after 48 hrs by MTT assay. The following applies: A2780, 48 h. The data set is classed as functional, cell-based. The essentials: as §3
Data set [12] relates to MCF7. Kind of data set: Antiproliferative activity against human MCF7 cells after 48 hrs by MTT assay. In kind it is functional, cell-based. The following applies: MCF7, 48 h. The essentials:
as §3

The test system of data set [13] is KB. Kind of data set: Antiproliferative activity against human KB cells after 48 hrs by MTT assay. In kind it is functional, cell-based. In a few lines:
as §3

Data set [14] relates to MV4-11. Kind of data set: Antiproliferative activity against human MV411 cells after 72 hrs by MTS assay. The following applies: MV4-11, 72 h. The data set is classed as functional, cell-based. The essentials: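 Human myeloid leukaemia MV-4-11 cells; antiproliferation read by MTS assay. IC50 is the mean of triplicate determinations.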
In data set [15] the test system is MM1.S. The data set can be described thus: Antiproliferative activity against human MM1S cells after 72 hrs by MTS assay. The data set is classed as functional, cell-based.
Data set [16] can be described thus: Antiproliferative activity against human A2780/CDDP cells after 48 hrs by MTT assay. The data set is classed as functional, cell-based. The essentials: (§4)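 Drug-resistant human tumour lines were A2780/CDDP (cisplatin-resistant ovarian), MDA-MB-231/Gem (gemcitabine-resistant breast), MCF-7/ADR and KB-V. Antiproliferation was read by MTT assay. IC50 is the mean of triplicate determinations.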

In data set [17] the test system is NCI/ADR-RES. Kind of data set: Antiproliferative activity against human MCF7/ADR cells after 48 hrs by MTT assay. In kind it is functional, cell-based. The essentials:
as §4

Data set [18] is described as follows: Antiproliferative activity against human KBV cells after 48 hrs by MTT assay. The data set is classed as functional, cell-based. The essentials: as §4
Data set [19] relates to HUVEC. Kind of data set: Cytotoxicity against HUVEC after 48 hrs by MTT assay. The settings on record: Homo sapiens. In kind it is cell-based. The essentials: as §2
Data set [20] in a line: Cytotoxicity against human T29 cells after 48 hrs by MTT assay. The data set is classed as cell-based. The settings on record: T29, 48 h. The essentials:
as §2

Data set [21] in a line: Drug metabolism in human A2780 cells assessed as nitric oxide release at 100 uM after 150 mins by Griess assay. The following applies: a2780, 2.5 h. The data set is classed as ADME, cell-based. (Nitrite, measured by Griess reagent, commonly stands in for NO production.)
The test system of data set [22] is A2780. The data set can be described thus: Induction of apoptosis in human A2780 cells assessed as increase in late apoptotic cells at 10 to 20 nM measured after 24 hrs by Annexin-V-FITC/propidium iodide staining based flow cytometric method. The data set is classed as functional, cell-based. (A flow cytometer gives signals particle by particle.)
Data set [23] can be described thus: Resistance ratio of IC50 for human KBV cells to IC50 for human KB cells. The data set is classed as functional. In a few lines:
as §1

With `Nc1ccn([C@@H]2O[C@H](CO)[C@@H](O)C2(F)F)c(=O)n1` [GEMCITABINE], the IC50 in data set [1] is 36.4 nM; in data set [2] it was over 50000 nM. Moreover, the “Ratio IC50” value in [3] is reported as over 1373.
Consider `Cc1cc(=O)oc2cc(OCCOc3no[n+]([O-])c3S(=O)(=O)c3ccccc3)ccc12`, for which the IC50 in data set [4] is 90 nM; in data set [5] it was 660 nM; in [6] it was 62.2 nM; in data set [7], 47.3 nM; in [8], 45.8 nM; in data set [9] it was 41.1 nM. Also, the IC50 in data set [10] is 131 nM; in data set [11] it was 20.9 nM; in data set [12], 445 nM; in [13], 127 nM; in data set [14], 28.3 nM; in [15], 21 nM. The half-maximal inhibitory concentration (IC50) worked out at 85.7 nM in [16]; 157 nM in data set [17]; 24.9 nM in data set [18]; 130 nM in data set [19]; 1800 nM in [20]. The Drug metabolism entry in data set [21] is “Metabolite_Detected”. For the same compound, in data set [22], the outcome was Active.
Turning to `CC[C@]1(O)C[C@H]2CN(CCc3c([nH]c4ccccc34)[C@@](C(=O)OC)(c3cc4c(cc3OC)N(C=O)[C@H]3[C@@](O)(C(=O)OC)[C@H](OC(C)=O)[C@]5(CC)C=CCN6CC[C@]43[C@@H]65)C2)C1` [VINCRISTINE], the IC50 in data set [13] was 0.65 nM; in data set [18] it was 417 nM. In [23], the “Ratio IC50” value came to 646.

(Values after ChEMBL document CHEMBL4145601, “Novel Nitric Oxide Donors of Phenylsulfonylfuroxan and 3-Benzyl Coumarin Derivatives as Potent Antitumor Agents” (ACS Med Chem Lett, 2018).)
